Source: PubChem (several laboratories)
Only some compounds are listed: those with a hit (about 1.7% of all), similar ones and a draw of the others.
TPT1 inh – Candida albicans TPT1 enzyme inhibitors, primary screen, biochemical, fluorescence polarization; recombinant caTPT1, FP RNA substrate dephosphorylation; actives 0.81% (n = 300,000); AID 1962, 2009; inhibition, % at 5 µM;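 active means inhibition above the mean of all tested compounds plus 3 SD, set per screening campaign, cut at about 24% in these data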;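 further: plate controls were DMSO alone for no effect and ferristatin control at 100 nM for full effect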
CSN deneddyl inh – inhibitors of CSN-mediated cullin deneddylation, primary screen, biochemical, fluorescence polarization, uHTS; inhibition, % at 12.5 µM; actives 0.38% (n = 360,000); Purified CSN, SCF-Nedd8-OG deneddylation;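 active means pattern-corrected inhibition above about 35%, with an unprinted fluorescence ratio check between 0.5 and 1.5, limit read from the data, passing the limit was not always enough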;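 further: 0% = enzyme with substrate and 100% = substrate without enzyme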
Target sequence (Q92905 whole entry, looked up, one chain of several): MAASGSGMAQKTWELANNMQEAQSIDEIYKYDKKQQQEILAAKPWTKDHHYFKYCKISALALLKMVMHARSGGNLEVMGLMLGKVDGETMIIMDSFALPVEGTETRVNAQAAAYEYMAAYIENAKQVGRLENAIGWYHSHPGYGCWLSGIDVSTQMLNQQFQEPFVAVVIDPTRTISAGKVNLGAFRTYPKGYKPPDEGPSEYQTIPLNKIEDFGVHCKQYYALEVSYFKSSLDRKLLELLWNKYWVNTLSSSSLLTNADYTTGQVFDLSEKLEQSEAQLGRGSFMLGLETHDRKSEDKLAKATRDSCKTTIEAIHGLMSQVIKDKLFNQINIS
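Schedule: reaction 90 min, room temperature / Assay system: HEK293T-derived human Csn5 enzyme / Input: Csn5 at 0.24 nM final / Measure: inhibition of Csn5 cleavage, % / Control set: substrate-only high control, full reaction low control / Technique: fluorescence polarization of the substrate / Buffer or medium: Tris/NaCl/DTT buffer, pH 7.5 / Reagent: SCFSkp2-Nedd8OG substrate at 10 nM final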
IDE inh – human IDE inhibitors in live cells, primary screen, fluorescence polarization, HEK cells, FAbetaB substrate. Insulin-degrading enzyme (Homo sapiens), P14735. FAbetaB cleavage. inhibition, % at 5.59 µM. actives 0.41% (n = 320,000). AID 434962, 2010;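 active means percent inhibition above the average of all tested compounds plus 3 SD, set per screening campaign, cut at about 16% in these data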;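 further: IDE supplied by intact live HEK cells; FP after avidin binding of uncleaved biotin substrate so inhibition keeps polarization high; 0% = DMSO wells and 100% = 60 µM reference IDE inhibitor Ii1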
IDE act – human IDE activators in live cells, primary screen, fluorescence polarization, HEK cells, FAbeta-B substrate; AID 493087, 2011; actives 0.073% (n = 340,000); activation, % at 5.96 µM; FAbeta-B cleavage; 0% vehicle, 100% cell-free pure enzyme wells;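 active means activation above the mean of all tested compounds plus 3 SD, set per screening campaign, cut at about 17% in these data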
HNF4A DNA FP – change in binding of human HNF4A to DNA, primary screen, biochemical, fluorescence polarization, FITC-DNA. 1 h. Hepatocyte nuclear factor 4-alpha (Homo sapiens), P41235. actives 0.3% (n = 360,000). AID 1224865, 2016. activity change, % at 10 µM; in the data active means activity change above about 30%, passing the limit was not always enough
TbMetRS inhib – T. brucei MetRS inhibitors, primary screen, biochemical, luminescence; methionyl-tRNA synthetase (Trypanosoma brucei brucei); purified T. brucei MetRS, ATP depletion, Kinase-Glo luminescence; AID 624268, 2012; actives 0.4% (n = 360,000); inhibition, % at 11.9 µM;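 active means inhibition above a per-plate cutoff of the control wells' mean inhibition plus 3 SD, cut at about 5.5% in these data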;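 further: 0% = DMSO wells median and 100% = median of wells with control inhibitor compound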
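Material: parasite MetRS enzyme / Replication: singlicate, one well per compound / Signal: luminescence of leftover ATP / Schedule: 2 h aminoacylation at 25 °C after 15 min preincubation / Medium: HEPES-MgCl2-KCl buffer plus DTT, spermine, BSA, pyrophosphatase / Doses: 11.9 µM single point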
TPT1 inh confirm – Candida albicans TPT1 inhibitors, confirmation, biochemical, fluorescence polarization, triplicate; shares compounds with TPT1 inh; recombinant caTPT1, RNase T1 coupled; inhibition, % at 5 µM; actives 74% (n = 2,400);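 active means inhibition above the primary screen limit, the mean inhibition of all tested compounds plus 3 SD, cut at about 25% in these data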
RNase T1 counter – RNase T1 inhibitors, counter-screen for TPT1 inhibitor project, biochemical, fluorescence polarization; shares compounds with TPT1 inh; RNase T1 cleavage, 1536-well; inhibition, % at 5 µM; actives 83% (n = 2,400); AID 2153, 2009;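 active means inhibition above the solvent-only control well mean plus 3 SD, limit set per screening run, cut at about 23% in these data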;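 further: plate controls were DMSO wells with enzyme for no effect and wells without RNase T1 for full effect; inhibitors block cleavage so intact labeled substrate keeps polarization high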
Target sequence (P00651 whole entry, looked up): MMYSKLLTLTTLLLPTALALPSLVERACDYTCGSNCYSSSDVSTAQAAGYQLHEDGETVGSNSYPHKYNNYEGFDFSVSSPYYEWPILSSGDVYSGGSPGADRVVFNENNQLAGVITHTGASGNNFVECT
IDE cell inh cf – human IDE inhibitors in live cells, confirmation, fluorescence polarization, HEK cells, FAbetaB substrate; shares compounds with IDE inh; FAbetaB cleavage; inhibition, % at 5.59 µM; actives 51% (n = 1,200);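 active means mean inhibition across triplicate wells above the cutoff set by the earlier primary insulin-degrading enzyme screen, cut at about 16% in these data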;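 further: 0% = DMSO wells and 100% = 60 µM reference IDE inhibitor Ii1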
HEK293 tox – cytotoxicity in HEK cells, cytotoxicity control for IDE inhibitor project, cell-based, luminescence; shares compounds with IDE inh; HEK293 cytotoxicity, ATP luminescence; inhibition, % at 5.59 µM; actives 28% (n = 1,200); AID 449730, 2010; in the data active means inhibition above about 22%;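 further: 0% = vehicle wells and 100% = reference cytotoxic drug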
TbMetRS confirm – T. brucei MetRS inhibitors, confirmation, biochemical, luminescence; shares compounds with TbMetRS inhib; T. brucei MetRS enzyme, luminescence (ATP depletion); inhibition, % at 11.9 µM; actives 93% (n = 1,400); AID 624412, 2012; in the data active means inhibition above about 7%
Jurkat cytotox – Jurkat T cell cytotoxicity, cytotoxicity control for T. brucei MetRS inhibitor project, luminescence, high throughput; AID 624413, 2012; shares compounds with TbMetRS inhib; actives 12% (n = 1,400); inhibition, % at 8.3 µM; Jurkat cells viability, ATP luminescence; in the data active means inhibition above about 15%;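 further: 0% = vehicle and 100% = reference inhibitor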
TbMetRS FP orth – T. brucei MetRS inhibitors, orthogonal assay for T. brucei MetRS inhibitor project, biochemical, fluorescence polarization. shares compounds with TbMetRS inhib. purified T. brucei MetRS. inhibition, % at 11.9 µM. actives 44% (n = 1,400). AID 651607, 2012; in the data active means inhibition above about 17%;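 further: 0% = vehicle wells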
CSN deneddyl val – Csn5 deneddylation inhibitors, confirmation, biochemical, fluorescence polarization, single concentration, SCF-Nedd8OG substrate. shares compounds with CSN deneddyl inh. Csn5 deneddylation of SCF-Nedd8OG, 90 min. inhibition, % at 16.6 µM. actives 62% (n = 540). AID 720654, 2013; in the data active means inhibition above about 50%;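 further: 0% = DMSO with enzyme and 100% = no enzyme wells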
MMP2 cntr CSN – MMP-2 protease inhibition counter-screen, confirmation, counter-screen for CSN deneddylation inhibitor project, biochemical, fluorescence, single concentration; shares compounds with CSN deneddyl inh; recombinant MMP-2, FRET substrate fluorescence, 60 min; inhibition, % at 16.6 µM; actives 33% (n = 540);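 active means corrected plate-normalized z-score of 5 or more, or -5 or less, or inhibition of 15% or more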;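 further: plate controls were DMSO wells with enzyme for no effect and buffer wells lacking MMP-2 for full effect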
Thrombin cntr – counter-screen for CSN deneddylation inhibitors: bovine thrombin inhibition; AID 720656; shares compounds with CSN deneddyl inh; bovine thrombin cleavage of Ub4-pepOG, fluorescence polarization; inhibition, % at 16.6 µM; actives 49% (n = 540);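 active means inhibition at or above a set limit, with a fluorescence interference ratio between 0.5 and a set maximum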
The depositor's hits bear a star; nt = not tested or not shown; + = active, no number.

SMILES	TPT1 inh	CSN deneddyl inh	IDE inh	IDE act	HNF4A DNA FP	TbMetRS inhib	TPT1 inh confirm	RNase T1 counter	others
Cn1c(O)c(/C=C/C=Nc2ccccc2)c(=O)n(C)c1=O	104.4*	56.5*	7.4	-4.6	85.5*	0.1	110.7*	117.9*
CN1/C(=C\C=C2C(=O)NC(=O)NC2=O)C(C)(C)c2ccccc21	+	154.6	57.2*	-64.6	219.8	-0.7	183.7*	167.7*	IDE cell inh cf=69.7*;HEK293 tox=11.7
Cc1ccc(/C=C2\C(=O)NC(=O)N(CCc3ccc(F)cc3)C2=O)o1	20.0	5.3	9.0	1.1	-0.1	-0.5	nt	nt
CCn1c(O)c(C=Nc2cc(Cl)ccc2Cl)c(=O)n(CC)c1=O	4.8	-1.6	4.7	-4.9	4.5	-0.2	nt	nt
O=C(CCc1nc(-c2ccccc2F)no1)N1CCC2(CC1)OCCO2	-7.6	2.0	-4.0	0.0	0.8	-0.4	nt	nt
Cc1ccc(/C=C2/C(=O)NC(=O)N(Cc3ccc(F)cc3)C2=O)o1	34.6*	nt	-0.7	nt	nt	nt	18.4	25.5*
Cc1ccc(-n2c(C)cc(/C=C3/C(=O)NC(=O)N(Cc4ccco4)C3=O)c2C)cc1	19.3	5.0	-1.9	-4.8	-0.1	-0.3	nt	nt
O=c1[nH]c(=O)n(-c2ccccc2F)c(O)c1C=NCCC1=CCCCC1	5.8	-6.4	-0.4	-4.6	7.6	-0.3	nt	nt
O=C1NC(=O)N(Cc2ccc(F)cc2)C(=O)/C1=C/c1cccs1	11.7	9.0	2.2	-2.2	-3.0	-0.4	nt	nt
CCN(CC)c1ccc(/C=N/c2sc3c(c2C#N)C2CCN3CC2)c(O)c1	161.0*	-3.3	19.7*	-76.1	119.8	0.1	145.8*	133.0*	IDE cell inh cf=122.6*;HEK293 tox=54.7*
C/C(=N\N1CCCCC1c1cccnc1)c1c(O)n(C2CCCCC2)c(=S)[nH]c1=O (centres undefined)	82.3*	7.2	28.9*	-31.6	61.1*	0.0	123.4*	132.8*	IDE cell inh cf=14.3;HEK293 tox=14.9
COc1ccc(-n2c(/C=C/c3ccc(O)c(O)c3)nc3ccccc3c2=O)cc1	35.9*	24.5	114.9*	-99.2	20.0	-0.2	58.2*	61.5*	IDE cell inh cf=115.7*;HEK293 tox=22.7*
COc1ccc(Cn2c(N)c(C(=O)NCc3ccco3)c3nc4ccccc4nc32)cc1OC	28.2*	57.2*	0.3	-2.5	10.6	8.0*	6.7	12.2	TbMetRS confirm=5.3;Jurkat cytotox=14.4;TbMetRS FP orth=11.4
CCOc1cc(/C=C2\C(=O)NC(=O)N(CCc3ccc(F)cc3)C2=O)ccc1O	29.6*	11.9	10.1	6.4	7.3	-0.9	38.7*	20.0
C=CCn1c(O)c(C=NCCN2CCOCC2)c(=O)[nH]c1=S	-1.8	1.8	0.4	6.3	0.2	-1.4	nt	nt
CN1C(=O)N(C)C(=O)C(NS(=O)(=O)c2ccc(N)cc2)(c2ccccc2)C1=O	nt	-7.2	nt	-6.3	-3.2	0.1	nt	nt
Oc1ccc2c3c1O[C@H]1c4[nH]c5ccccc5c4C[C@@]4(O)[C@@H](C2)N(CC2CC2)CC[C@]314	2.1	-2.8	0.1	4.9	3.6	2.6	nt	nt
Cc1cc(C=C2C(=O)N(C)C(=S)N(C)C2=O)c(C)n1C1CCCCC1	24.5*	49.1*	3.2	-4.0	20.3	0.3	27.6*	39.1*	CSN deneddyl val=112.5*;MMP2 cntr CSN=1.4;Thrombin cntr=2.7
OC[C@@H](O)CCl	-0.6	nt	6.2	nt	nt	nt	nt	nt
O=c1c2ccccc2nc(/C=C/c2ccc3c(c2)OCO3)n1-c1ccccc1	-2.6	4.2	-2.8	-3.6	0.5	0.5	nt	nt
O=C1NC(=O)N(Cc2ccc(F)cc2)C(=O)/C1=C\c1ccoc1	163.4*	149.5	17.3*	-35.3	59.7*	-0.7	67.2*	80.5*
O[C@@H]1CCCN2CCc3c([nH]c4ccccc34)[C@H]12	30.3*	4.7	9.8	0.2	2.1	-0.1	14.4	23.1*
O=C(O)C1C2c3ccccc3C(=O)C1(C(=O)O)c1ccccc12 (centres undefined)	nt	0.9	nt	1.9	3.6	-0.1	nt	nt
